Assay results: ChEMBL document CHEMBL5032505, “Design, Synthesis, and Activity Evaluation of Stereoconfigured Tartarate Derivatives as Potential Anti-inflammatory Agents In Vitro and In Vivo” (J Med Chem, 2021)
Calls of active or inactive are those of the source. No cut-off for these calls is given here.

Assays:
[1] = Inhibition of soybean LOX using arachidonic acid as substrate incubated for 5 mins; parameters: species or system Glycine max
How it was run: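 Soybean lipoxygenase in assay buffer, compounds at 10⁻⁴–10⁻⁸ M from DMSO stocks, triplicate. Reaction started with arachidonic acid and shaken 5 min. Chromogen added, shaken 5 min more, absorbance read at 490 nm. Blanks were buffer + AA. % inhibition computed with chromogen extinction coefficient 9.47 mM⁻¹.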

[2] = tested on: Mus musculus; assay: Analgesic activity in Swiss albino mouse assessed as inhibition of acetic acid-induced writhing at 5 mg/kg, ip administered 30 mins prior to acetic acid challenge and measured after 30 mins relative to control; assay type: functional
How it was run: (§1)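 Mice pretreated i.p. with indomethacin (10 mg/kg) or test compound (5 mg/kg) 30 min before 0.6% v/v acetic acid injection. Control group also received acetic acid. Animals placed in a transparent box and abdominal writhings counted for 30 min. Six animals per group, one-way ANOVA with Tukey's test, mean ± SEM.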

[3] = biological target: T1, Prostaglandin G/H synthase 1 (Ovis aries, UniProt P05979); assay: Inhibition of ovine COX-1 using arachidonic acid as substrate preincubated for 10 mins followed by substrate addition and measured after 2 mins by EIA
T1 sequence (P05979 whole entry): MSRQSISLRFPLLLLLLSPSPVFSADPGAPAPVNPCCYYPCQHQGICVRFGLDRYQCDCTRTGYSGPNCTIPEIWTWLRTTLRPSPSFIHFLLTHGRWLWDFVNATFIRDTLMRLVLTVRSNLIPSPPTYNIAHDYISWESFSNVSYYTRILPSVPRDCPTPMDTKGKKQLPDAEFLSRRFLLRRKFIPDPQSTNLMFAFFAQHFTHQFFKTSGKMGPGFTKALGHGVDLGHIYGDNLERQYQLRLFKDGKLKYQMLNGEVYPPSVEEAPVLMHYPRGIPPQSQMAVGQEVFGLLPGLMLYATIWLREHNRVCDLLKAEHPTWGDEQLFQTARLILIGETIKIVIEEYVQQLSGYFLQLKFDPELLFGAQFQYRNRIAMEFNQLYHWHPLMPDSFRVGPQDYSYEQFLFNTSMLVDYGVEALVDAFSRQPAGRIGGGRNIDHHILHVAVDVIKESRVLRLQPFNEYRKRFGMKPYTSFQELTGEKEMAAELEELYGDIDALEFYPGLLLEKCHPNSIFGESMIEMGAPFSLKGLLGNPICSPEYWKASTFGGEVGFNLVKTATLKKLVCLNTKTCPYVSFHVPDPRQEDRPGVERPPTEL
How it was run: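 COX-1 EIA run at 10⁻⁴–10⁻⁸ M in triplicate. Enzyme with heme in reaction buffer plus inhibitor, incubated 10 min at 37 °C. Boiled (3 min) enzyme served as background. Prostaglandin output quantified to give IC50.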

[4] = biological target: Prostaglandin G/H synthase 1 (Homo sapiens) (UniProt P23219); assay: Inhibition of COX1 in human whole blood assessed as reduction in calcium ionophore-stimulated TXB2 production by ELISA; assay type: tissue-based
[5] = tested on: Mus musculus; assay: Analgesic activity in Swiss albino mouse assessed as inhibition of acetic acid-induced writhing at 10 mg/kg, ip administered 30 mins prior to acetic acid challenge and measured after 30 mins relative to control; assay type: functional; parameters: scale not given: the % may be the effect or the level left; conditions: time 60 min, 1 h; how it was run: as §1
[6] = tested on: Mus musculus; assay: Antiinflammatory activity in Swiss albino mouse model of carrageenan-induced paw edema assessed as reduction in paw thickness at 10 mg/kg, administered 30 mins prior to carrageenan challenge and measured upto 360 mins; assay type: functional; parameters: scale not given: the % may be the effect or the level left; conditions: time 390 min, 6.5 h
How it was run: (§2)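 100 μL freshly prepared 1% carrageenan injected into the subplantar hind paw, with indomethacin (10 mg/kg) or test compound given 30 min before. Dose–response arm used 0.5, 2.5, 5, 10, 20 mg/kg. Six animals per group. Paw thickness (mm) read at 15, 30, 60, 120, 180, 240, 300, 360 min. Result expressed as % decrease versus control.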

[7] = tested on: Mus musculus; assay: Antiinflammatory activity in Swiss albino mouse model of carrageenan-induced paw edema assessed as reduction in paw thickness at 5 mg/kg, administered 30 mins prior to carrageenan challenge and measured upto 360 mins relative to control; assay type: functional; parameters: scale not given: the % may be the effect or the level left; conditions: time 390 min, 6.5 h; how it was run: as §2

Prostaglandin G/H synthase 1 (Homo sapiens), sequence (P23219 whole entry): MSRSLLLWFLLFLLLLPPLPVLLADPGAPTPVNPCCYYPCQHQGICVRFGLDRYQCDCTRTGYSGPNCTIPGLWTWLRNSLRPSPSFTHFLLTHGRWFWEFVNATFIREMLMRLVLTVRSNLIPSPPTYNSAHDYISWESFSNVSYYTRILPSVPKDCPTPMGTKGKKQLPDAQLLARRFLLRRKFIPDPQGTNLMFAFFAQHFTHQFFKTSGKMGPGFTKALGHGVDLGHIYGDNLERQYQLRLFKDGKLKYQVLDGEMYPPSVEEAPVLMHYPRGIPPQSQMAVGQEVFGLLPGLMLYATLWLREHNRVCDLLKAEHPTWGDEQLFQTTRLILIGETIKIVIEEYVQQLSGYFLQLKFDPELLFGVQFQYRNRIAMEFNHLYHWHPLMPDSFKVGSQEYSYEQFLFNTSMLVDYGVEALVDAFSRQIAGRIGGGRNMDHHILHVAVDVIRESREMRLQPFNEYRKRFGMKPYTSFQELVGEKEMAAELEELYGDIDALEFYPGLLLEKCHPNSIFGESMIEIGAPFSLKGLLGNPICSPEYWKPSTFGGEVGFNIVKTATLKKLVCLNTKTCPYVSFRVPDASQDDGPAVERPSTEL

O=C(O)[C@H](OCc1cnnn1[C@@H](Cc1ccccc1)C(=O)O)[C@@H](OCc1cnnn1[C@@H](Cc1ccccc1)C(=O)O)C(=O)O
IC50 [1]: 0.5 µM | Activity ([2]; time 60.0 min): inactive

CCOC(=O)[C@H](OCc1cnnn1[C@@H](Cc1ccccc1)C(=O)OC)[C@@H](OCc1cnnn1[C@@H](Cc1ccccc1)C(=O)OC)C(=O)OCC
IC50 [1]: 0.09 µM | IC50 [3]: 90 µM

COC(=O)[C@H](Cc1ccc(O)cc1)n1nncc1COc1ccc2ccccc2c1-c1c(OCc2cnnn2[C@@H](Cc2ccc(O)cc2)C(=O)OC)ccc2ccccc12
IC50 [1]: 0.6 µM | IC50 [3]: > 10 µM | Activity ([2]; time 60.0 min): inactive

O=C1NC(=O)C(=Cc2cn(C[C@H](O)COc3cc(O)c4c(=O)cc(-c5ccccc5)oc4c3)c3ccccc23)C(=O)N1
IC50 [1]: 0.0015 µM | IC50 [3]: 0.34 µM

COC(=O)[C@H](CO)n1nncc1COc1ccc2ccccc2c1-c1c(OCc2cnnn2[C@@H](CO)C(=O)OC)ccc2ccccc12
IC50 [1]: 6 µM | IC50 [3]: 86 µM

COc1cc(-c2cc(C(=O)CCCOc3ccc4ccc(=O)oc4c3)nn2-c2ccccc2)cc(OC)c1OC
IC50 [1]: 0.87 µM | IC50 [3]: 53.1 µM

CCOC(=O)[C@H](OCc1cnnn1[C@@H](Cc1c[nH]c2ccccc12)C(=O)OC)[C@@H](OCc1cnnn1[C@@H](Cc1c[nH]c2ccccc12)C(=O)OC)C(=O)OCC
IC50 [1]: 0.45 µM | IC50 [3]: > 10 µM | Activity ([2]; time 60.0 min): inactive

COC(=O)[C@H](Cc1ccccc1)n1nncc1COc1ccc2ccccc2c1-c1c(OCc2cnnn2[C@@H](Cc2ccccc2)C(=O)OC)ccc2ccccc12
IC50 [1]: 3 µM | IC50 [3]: 150 µM

CCOC(=O)[C@H](OCc1cnnn1[C@H](Cc1ccc(O)cc1)C(=O)OC)[C@@H](OCc1cnnn1[C@@H](Cc1ccc(O)cc1)C(=O)OC)C(=O)OCC
IC50 [1]: 0.14 µM | IC50 [3]: > 10 µM

CCOC(=O)[C@H](O)[C@@H](OCc1cnnn1[C@@H](Cc1ccc(O)cc1)C(=O)OC)C(=O)OCC
IC50 [1]: 12 µM | IC50 [3]: 80 µM

CCOC(=O)[C@H](O)[C@@H](OCc1cnnn1[C@@H](Cc1ccccc1)C(=O)OC)C(=O)OCC
IC50 [1]: 8 µM | IC50 [3]: 55 µM

CCOC(=O)[C@H](OCc1cnnn1[C@@H](CO)C(=O)OC)[C@@H](OCc1cnnn1[C@@H](CO)C(=O)OC)C(=O)OCC
IC50 [1]: 1.3 µM | IC50 [3]: 54 µM | Activity ([2]; time 60.0 min): Active

Cc1ccc(S(=O)(=O)n2cc(C(=O)C(=O)N[C@H](C(=O)NCC(=O)O)c3c[nH]c4ccccc34)c3ccccc32)cc1
IC50 [1]: 0.08 µM | IC50 [3]: 12.9 µM

CCOC(=O)[C@H](OCc1cnnn1[C@@H](Cc1ccc(O)cc1)C(=O)OC)[C@@H](OCc1cnnn1[C@@H](Cc1ccc(O)cc1)C(=O)OC)C(=O)OCC
IC50 [1]: 0.15 µM | IC50 [3]: > 10 µM | Activity ([2]; time 60.0 min): inactive

CC(c1cc2ccccc2s1)N(O)C(N)=O (configuration not stated) [ZILEUTON]
IC50 [1]: 0.3 µM

COc1ccc(-n2nc(CCC(=O)N(C)O)cc2-c2ccc(Cl)cc2)cc1 [TEPOXALIN]
IC50 [1]: 0.15 µM

COc1ccc2c(c1)c(CC(=O)O)c(C)n2C(=O)c1ccc(Cl)cc1 [INDOMETHACIN]
Activity [4]: 0.9 ng/mL | Activity [5]: 55% | Activity [6]: 30%

CCOC(=O)Cn1nncc1CO[C@@H](C(=O)OCC)[C@@H](O)C(=O)OCC
IC50 [1]: 6 µM | IC50 [3]: 95 µM

CCOC(=O)Cn1nncc1CO[C@@H](C(=O)OCC)[C@@H](OCc1cnnn1CC(=O)OCC)C(=O)OCC
IC50 [1]: 0.3 µM | IC50 [3]: 60 µM | Activity ([2]; time 60.0 min): Active

COC(=O)[C@H](Cc1c[nH]c2ccccc12)n1nncc1COc1ccc2ccccc2c1-c1c(OCc2cnnn2[C@@H](Cc2c[nH]c3ccccc23)C(=O)OC)ccc2ccccc12
IC50 [1]: 1 µM | IC50 [3]: 90 µM

CCOC(=O)[C@H](O)[C@@H](OCc1cnnn1[C@@H](CO)C(=O)OC)C(=O)OCC
IC50 [1]: 14 µM | IC50 [3]: 110 µM

CC1(C)Cc2c(-c3ccccc3)c(-c3ccc(Cl)cc3)c(CC(=O)O)n2C1 [LICOFELONE]
IC50 [1]: 0.18 µM | IC50 [3]: 0.21 µM

Cc1ccc(-c2cc(C(F)(F)F)nn2-c2ccc(S(N)(=O)=O)cc2)cc1 [CELECOXIB]
Activity ([2]; time 60 min, 1 h): 62% | Activity [7]: 33%

CCOC(=O)Cn1nncc1COc1ccc2ccccc2c1-c1c(OCc2cnnn2CC(=O)OCC)ccc2ccccc12
IC50 [1]: 11 µM | IC50 [3]: 70 µM
